Tests used:
[1] = Antiviral activity against recombinant HCV genotype 2a JFH-1 infected in human Huh7.5 cells after 3 days by renilla luciferase reporter gene assay; type: functional, cell-based, Hepatitis C virus subtype 2a; conditions: Hepatitis C virus, JFH-1, Huh7.5, 72 h
Summary of the method: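 Huh7.5 cells in DMEM with 10% FBS were infected with JFH1-Luc reporter virus at MOI 0.004 for 5 h at 37 °C while exposed to 3-fold serial dilutions of compound. On day 3 post-infection, the cells were lysed and Renilla luciferase activity was read. EC50 was calculated from the signal. Run in triplicate.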

[2] = Cytotoxicity against human Huh7.5 cells assessed as reduction in cell viability after 3 days by MTT assay; type: cell-based; conditions: time 3 day
Summary of the method: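 Huh7.5 cells were mock-infected and then treated with increasing concentrations of compound (3-fold serial dilutions), in parallel with the antiviral plates. Viability was measured by MTT assay and CC50 was derived. Run in triplicate.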

[3] = Selectivity index, ratio of CC50 for human Huh7.5 cells to EC50 for HCV genotype 2a JFH-1 infected in human Huh7.5 cells; type: toxicity, cell-based; conditions: read-out: Ratio CC50/EC50
Summary of the method: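 This is the CC50/EC50 ratio. CC50 came from MTT viability of mock-infected Huh7.5 cells. EC50 came from Renilla luciferase in Huh7.5 cells infected with JFH1-Luc (MOI 0.004) and read 3 days post-infection, with 3-fold serial compound dilutions. Both were run in parallel, in triplicate.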

[4] = molecular target: Peptidyl-prolyl cis-trans isomerase A (Homo sapiens, UniProt P62937); assay: Binding affinity to Cyclophilin A (unknown origin) by surface plasmon resonance analysis
Summary of the method: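 SPR was used. CypA was immobilized by EDC/NHS activation, diluted in 10 mM sodium acetate pH 6.0, then quenched with 1 M ethanolamine pH 8.5. A protein-free reference channel was used. Running buffer was PBS with 5% DMSO at 30 µL/min, with 3 min association and 4 min dissociation. Regeneration used 50 mM NaOH. KD came from kinetic fitting.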

Peptidyl-prolyl cis-trans isomerase A, sequence (P62937 whole entry): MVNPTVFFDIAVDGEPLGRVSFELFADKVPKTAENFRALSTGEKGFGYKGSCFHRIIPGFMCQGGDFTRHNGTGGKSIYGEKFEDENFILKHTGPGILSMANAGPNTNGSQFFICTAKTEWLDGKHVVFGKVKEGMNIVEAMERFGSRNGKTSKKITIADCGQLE

| Structure (SMILES) | EC50 [1] | CC50 at 72 h [2] | selectivity ratio [3] | Kd [4] |
| --- | --- | --- | --- | --- |
| COc1ccc(C(C(=O)NC2CCCCC2)N(C(=O)Cc2c[nH]c3ccccc23)c2ccc(Br)cc2)c(OC)c1OC (centres undefined) | > 7.2 µM | 7.2 µM |  |  |
| COc1ccc(N(C(=O)Cc2c[nH]c3ccccc23)C(C(=O)NC2CCCCC2)c2cc(OC)c(OC)c(OC)c2)cc1 (centres undefined) | 5 µM | 44.8 µM | 9 |  |
| NC(=O)c1ncn([C@@H]2O[C@H](CO)[C@@H](O)[C@H]2O)n1 [RIBAVIRIN] | > 100 µM | 16.3 µM | > 6.1 |  |
| COc1ccc(Cn2cc(CC(=O)N(c3ccccc3)C(C(=O)NC3CCCCC3)c3ccccc3)c3ccccc32)cc1 (centres undefined) | > 24.4 µM | 24.4 µM |  |  |
| COc1ccc(C(C(=O)NC2CCCCC2)N(C(=O)Cc2c[nH]c3ccccc23)C2CCCCC2)cc1OC (centres undefined) | > 14.6 µM | 14.6 µM |  |  |
| COc1ccc(N(C(=O)Cc2c[nH]c3ccccc23)C(C(=O)NC2CCCCC2)c2ccc(OC)c(OC)c2)cc1 (centres undefined) | 3.8 µM | 32.7 µM | 8.6 |  |
| COc1ccc(C(C(=O)NC2CCCCC2)N(CC(OC)OC)C(=O)Cc2c[nH]c3ccccc23)cc1OC (centres undefined) | > 54.5 µM | 54.5 µM |  |  |
| COc1cc(C(C(=O)NC2CCCCC2)N(C(=O)c2cc3ccccc3[nH]2)c2ccc(C(C)C)cc2)cc(OC)c1OC (centres undefined) | 2 µM | 19.4 µM | 9.7 |  |
| COc1cc(C(C(=O)NC2CCCCC2)N(C(=O)Cc2c[nH]c3ccccc23)c2ccc(C(C)C)cc2)cc(OC)c1OC (centres undefined) | 5.2 µM | > 100 µM | > 19.2 |  |
| COc1cc(C(C(=O)NC2CCCCC2)N(C(=O)Cc2c[nH]c3ccccc23)c2cccc3ccccc23)cc(OC)c1OC (centres undefined) | 9.4 µM | 33.2 µM | 3.4 |  |
| COc1cc(C(C(=O)NC(C)(C)C)N(C(=O)Cc2c[nH]c3ccccc23)c2ccc(C(C)C)cc2)cc(OC)c1OC (centres undefined) | 6.3 µM | 13.9 µM | 2.3 |  |
| COc1cc(C(C(=O)NC(C)(C)C)N(C(=O)c2cc3ccccc3[nH]2)c2ccc(C(C)C)cc2)cc(OC)c1OC (centres undefined) | 5.9 µM | 36.7 µM | 6.2 |  |
| COc1ccc(C(C(=O)NC2CCCCC2)N(C(=O)Cc2c[nH]c3ccccc23)c2ccc(C(C)C)cc2)cc1OC (centres undefined) | 2 µM | 6.9 µM | 3.5 |  |
| COc1ccc(C(C(=O)NC2CCCCC2)N(C(=O)Cc2c[nH]c3ccccc23)c2ccccc2)c(OC)c1OC (centres undefined) | > 18.8 µM | 18.8 µM |  |  |
| COc1ccc(N(C(=O)Cc2c[nH]c3ccccc23)C(C(=O)NC2CCCCC2)c2cc(OC)c(OC)c(OC)c2)cc1OC (centres undefined) | 10.2 µM | 56.7 µM | 5.5 |  |
| COc1ccc(CCN(C(=O)Cc2c[nH]c3ccccc23)C(C(=O)NC2CCCCC2)c2cc(OC)c(OC)c(OC)c2)cc1OC (centres undefined) | 5.3 µM | > 100 µM | > 18.9 | 3.66 µM |
| COc1ccc(C(C(=O)NC2CCCCC2)N(C(=O)Cc2c[nH]c3ccccc23)c2ccc(OC)c(OC)c2)cc1OC (centres undefined) | 5.3 µM | 55.3 µM | 10.5 |  |
| COc1ccc(C(C(=O)NC2CCCCC2)N(C(=O)Cc2c[nH]c3ccccc23)c2ccc(C(C)C)cc2)c(OC)c1OC (centres undefined) | > 5.9 µM | 5.9 µM |  |  |
